PubChem BioAssay
Activity calls are given as the source filed them.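 Rule for the calls, unless noted: active = fluorescence slope after compound addition differing from the mean of all screened samples at 99.7% confidence, in either direction; inactive = the rest.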

Columns and labels:
[1] = inhibitors of TNFa-induced NFkB p65 translocation, primary screen, imaging, HUVEC, MLSMR starter and 10KST1 sets (AID 438;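 active = inhibition above 20% together with a positive visual image hit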;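 note: compound added about 3h40 before a 20 min TNFalpha stimulation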;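 for inhibition: signal is the nuclear over cytoplasmic p65 intensity ratio per well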); details: HUVEC TNFa-induced p65 nuclear translocation; cell count: measured here: nuclei count (cytotoxicity indicator), at 2.08 µM; inhibition: at 2 µM, stronger effect = higher value, 0% TNFa-plus-vehicle, 100% no-TNFa wells
[2] = endothelial E-selectin expression blockers – imaging, HUVEC, immunofluorescence, MLSMR starter and 10KST1 sets, primary screen (AID 487;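 active = visually confirmed hit in the image check and inhibition above 20%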;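 for inhibition: signal is fraction of cell area covered by stained E-selectin grains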;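 for nuclei count: 100% = median nuclei count of all wells on the same plate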); details: HUVEC TNFalpha-induced E-selectin immunofluorescence imaging, at 2 µM; inhibition: stronger effect = higher value; nuclei count: measured here: cell number, toxicity
[3] = Primary imaging screen for DUSP6 inhibitors that restore phospho-Erk in transfected HeLa cells, chemical complementation (AID 609;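 active = compounds giving at least 50% inhibition in the cell-based MKP-3 phosphatase rescue imaging test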;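 for inhibition: phospho-Erk level distribution per well compared with pooled transfected vehicle control wells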); details: HeLa MKP-3 transfected, phospho-Erk imaging KS statistic, at 10 µM, cells stimulated with TPA for 15 min
[4] = biological target: Dual specificity protein phosphatase 6 (Homo sapiens) (UniProt Q16828); test: as above; details: HeLa MKP-3 transfected, phospho-Erk imaging KS statistic; at 10 µM; stronger effect = higher value; cells stimulated with TPA for 15 min
Dual specificity protein phosphatase 6 (Homo sapiens), sequence (Q16828 whole entry, looked up): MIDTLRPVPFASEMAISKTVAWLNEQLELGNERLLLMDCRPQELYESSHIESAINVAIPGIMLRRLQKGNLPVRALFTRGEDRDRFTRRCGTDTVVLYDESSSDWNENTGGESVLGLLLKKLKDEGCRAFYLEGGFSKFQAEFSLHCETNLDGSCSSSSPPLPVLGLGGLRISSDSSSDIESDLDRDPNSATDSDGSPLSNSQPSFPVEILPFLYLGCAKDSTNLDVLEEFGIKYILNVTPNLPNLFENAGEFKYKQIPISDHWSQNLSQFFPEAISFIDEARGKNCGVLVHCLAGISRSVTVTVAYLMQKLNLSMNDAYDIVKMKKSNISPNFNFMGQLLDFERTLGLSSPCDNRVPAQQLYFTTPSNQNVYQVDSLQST

[5] = biological target: Voltage-gated potassium channel subunit beta-2 (Rattus norvegicus) (UniProt P62483); test: inhibitors of rat Kvbeta2 reductase activity – biochemical, NADPH fluorescence, primary screen (AID 622;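 active = fluorescence slope higher than the sample average by over 3 SD, cut at about -0.22 in these data, passing the limit was not always enough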;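 note: slope of raw intensity against log time taken from 70 to 1610 s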); details: recombinant KvBeta, 4-cyanobenzaldehyde reduction, at 10 µM, stronger effect = higher value
Voltage-gated potassium channel subunit beta-2 (Rattus norvegicus), sequence (P62483 whole entry, looked up): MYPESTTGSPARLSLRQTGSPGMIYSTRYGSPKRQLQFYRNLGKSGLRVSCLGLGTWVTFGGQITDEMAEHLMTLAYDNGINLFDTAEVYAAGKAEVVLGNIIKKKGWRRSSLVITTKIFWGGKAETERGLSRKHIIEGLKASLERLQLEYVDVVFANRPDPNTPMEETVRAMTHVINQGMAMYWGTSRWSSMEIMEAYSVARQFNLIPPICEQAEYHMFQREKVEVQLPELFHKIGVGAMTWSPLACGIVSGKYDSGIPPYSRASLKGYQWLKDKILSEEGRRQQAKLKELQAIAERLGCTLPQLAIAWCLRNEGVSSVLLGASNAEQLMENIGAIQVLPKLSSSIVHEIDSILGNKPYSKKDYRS

[6] = biological target: Voltage-gated potassium channel subunit beta-2 (Rattus norvegicus) (UniProt P62483); test: enhancers of rat Kvbeta2 NADPH turnover – biochemical, NADPH fluorescence, primary screen (AID 623;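 active = NADPH fluorescence slope more negative than the mean of all samples by about 3 SD, 99.7% confidence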;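 note: fluorescence intensity change per second fitted from 20 to 320 s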); details: Recombinant KvBeta, NADPH fluorescence decrease slope, 10 min; at 10 µM; stronger effect = lower value
[7] = biological target: Alpha-2C adrenergic receptor (Homo sapiens) (UniProt P18825); test: compounds altering alpha2C-coupled GIRK flux – cell-based, HEK293 alpha2C/GIRK1/2, thallium flux, primary screen (AID 624); details: thallium flux BTC fluorescence, at 10 µM, actives lie on both sides;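 note: slope of fluorescence ratio to pre-addition baseline per second over 15 to 24 s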
Alpha-2C adrenergic receptor (Homo sapiens), sequence (P18825 whole entry, looked up): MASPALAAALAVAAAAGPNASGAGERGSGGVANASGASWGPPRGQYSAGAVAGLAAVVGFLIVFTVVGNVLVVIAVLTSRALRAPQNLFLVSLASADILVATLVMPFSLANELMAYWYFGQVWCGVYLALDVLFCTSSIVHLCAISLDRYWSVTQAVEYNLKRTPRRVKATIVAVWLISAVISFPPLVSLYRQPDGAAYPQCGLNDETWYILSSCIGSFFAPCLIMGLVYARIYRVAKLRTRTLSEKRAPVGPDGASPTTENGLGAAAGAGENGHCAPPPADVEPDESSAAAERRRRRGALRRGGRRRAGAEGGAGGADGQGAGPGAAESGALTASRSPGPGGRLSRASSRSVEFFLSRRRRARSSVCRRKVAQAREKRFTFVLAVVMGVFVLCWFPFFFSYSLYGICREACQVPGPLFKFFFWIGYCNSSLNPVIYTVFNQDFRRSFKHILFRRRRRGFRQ

[8] = inhibitors of larval lipid processing in zebrafish, primary screen, whole organism, PED6 fluorescence, gall bladder and intestine (AID 686;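 active = a full or partial loss of lipid-probe fluorescence in the fish gall bladder, intestine or both, judged by eye; inactive = no fluorescence loss, or compound toxic to the fish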;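 note: larvae 5 to 7 days old with five fish per well; signal comes from phospholipase A2 cleavage of quenched PED6 carried via bile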); details: Zebrafish larvae PED6 lipid processing, fluorescence scoring; screened at 20 µM (by protocol)
Method in brief: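 Incubation: overnight exposure of larvae to compound plus PED6 / Test system: live zebrafish larvae aged 5-7 days, whole organism / Amount: 5 larvae per well / Read-out basis: visual per-well fluorescence inhibition score / Signal: visual fluorescence microscopy scoring of gall bladder, gut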

[9] = loss of swimming-algae plug formation – whole organism, Chlamydomonas reinhardtii, WT vs cilia-less mutant, absorbance, 96-well, primary screen (AID 463189;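 active = inhibition at or above 50% relative to wild type and mutant plate controls; inactive = inhibition below 50%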;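 note: 0% = wild type cc124 cells in DMSO and 100% = ciliumless bld1 mutant cells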); details: Chlamydomonas reinhardtii gravitaxis, OD600 absorbance, 2 days; at 10 µM; stronger effect = higher value
[10] = measured here: cell density z-score
[11] = measured here: nuclear c-Myc green intensity z-score
[12] = measured here: nuclear pErk red intensity z-score, stronger effect = higher value

SMILES	cell count [1]	inhibition [1]	inhibition [2]	nuclei count [2]	z-score [3, 10]	z-score [3, 11]	z-score [3, 12]	inhibition [4]	fluorescence slope [5]	NADPH fluorescence slope [6]	slope [7]	outcome [8]	inhibition [9]
CCOC(=O)c1[nH]c2cc3c(cc2c1NC(=O)CN1CCc2ccccc2C1)OCO3	523	0.1% (inactive)	-11.1% (inactive)	104%	-0.283	-0.223	-0.654	-1.75% (inactive)	-0.248 (inactive)	-1e-07 (inactive)	0.00381 (inactive)	inactive	25.5% (inactive)
COc1cccc(NC(=O)CSC2=C(C#N)C(c3ccco3)C3=C(CCCC3=O)N2)c1 (stereo not given)	474	-0.1% (inactive)	-19.9% (inactive)	101%	0.0221	-0.732	2.07	-3.98% (inactive)	-0.506 (inactive)	-6.2e-05 (inactive)	0.00557 (inactive)	inactive	2.98% (inactive)
Clc1cccc(-c2nn3c(-c4cccc(Cl)c4)nnc3s2)c1	612	-7.8% (inactive)	-20.4% (inactive)	169%	1.02	1.46	-0.806	-4.27% (inactive)	-0.412 (inactive)	-0.000162 (inactive)	0.00698 (inactive)	inactive	14.4% (inactive)
COCc1cc(=O)[nH]c(Nc2nc3ccc(C)cc3o2)n1	568	-19% (inactive)	-52.2% (inactive)	156%	0.289	0.499	-0.0408	-3.97% (inactive)	-0.463 (inactive)	-4.8e-05 (inactive)	0.00626 (inactive)	inactive	2.95% (inactive)
CCCOc1ccc(Cc2nn[nH]n2)cc1	665	-9.9% (inactive)	-18.7% (inactive)	154%	-1.6	0.733	2.09	-3.95% (inactive)	-0.396 (inactive)	-5.5e-05 (inactive)	0.00599 (inactive)	inactive	-6.39% (inactive)
Cc1ccccc1NC(=O)NCCc1nc2ccccc2[nH]1	543	1.8% (inactive)	-92.3% (inactive)	163%	-1.18	-0.333	2.49	-11% (inactive)	-0.474 (inactive)	-0.000294 (inactive)	0.00493 (inactive)	inactive	-6.75% (inactive)
CC(=O)N1CC=C2C(C#N)=C(N)C(C#N)(C#N)[C@H](c3ccoc3)[C@H]2C1	364	-12.2% (inactive)	-63% (inactive)	90.4%	0.865	0.398	-2.11	-4.7% (inactive)	-0.371 (inactive)	7.7e-06 (inactive)	0.00495 (inactive)	inactive	-0.734% (inactive)
CC(=O)C1=C(O)C(=O)N(Cc2cccnc2)C1c1ccccc1Cl (stereo not given)	645	-3.5% (inactive)	-41.7% (inactive)	140%	1.32	-1.67	-1.62	31.1% (inactive)	-0.49 (inactive)	-0.000254 (inactive)	0.00582 (inactive)	inactive	10.6% (inactive)
C=CCOC(=O)C(C#N)c1nc2ccccc2nc1N1CCN(c2ccccc2OCC)CC1 (stereo not given)	543	-30.2% (inactive)	-94.9% (inactive)	165%	-0.552	-0.297	0.325	-11.5% (inactive)	-0.494 (inactive)	-3.6e-05 (inactive)	0.00373 (inactive)	inactive	-7.78% (inactive)
CSC(=Nc1ccccc1)C1=C(O)COC1=O	315	-17.4% (inactive)	-75.7% (inactive)	139%	1.64	-0.593	-1.01	5.26% (inactive)	-0.419 (inactive)	-8.2e-05 (inactive)	0.00729 (inactive)	inactive	-2.91% (inactive)
COc1cc(-c2nn3c(-c4ccco4)nnc3s2)cc(OC)c1OC	483	-2.2% (inactive)	-67.5% (inactive)	99.3%	-0.638	-0.467	0.841	-2.47% (inactive)	-0.471 (inactive)	3.2e-05 (inactive)	0.0061 (inactive)	inactive	4.86% (inactive)
CCOC(=O)c1c(NC(=O)CCN2CCOCC2)sc2c1CC(C)(C)OC2	658	-8.1% (inactive)	-45.3% (inactive)	163%	0.476	1.14	0.27	-7.28% (inactive)	-0.422 (inactive)	-3e-05 (inactive)	0.00607 (inactive)	inactive	-12.8% (inactive)
Cc1cc(C)n2c3c(c(C#N)c2n1)CC(C)(C)OC3	670	-7.2% (inactive)	55.6% (inactive)	131%	0.0106	-1.04	-0.0691	11.3% (inactive)	-0.327 (inactive)	2.8e-06 (inactive)	0.00519 (inactive)	inactive	14.5% (inactive)
CNC(=O)Nc1cccc(NC(=O)NC)n1	351	-2.8% (inactive)	-90.3% (inactive)	164%	0.612	0.757	-1.65	11.4% (inactive)	-0.456 (inactive)	-0.000144 (inactive)	0.00525 (inactive)	inactive	-3.2% (inactive)
CCc1cc(=O)oc2c(CN3CCCC3)c(O)c(Cl)cc12	285	-8.8% (inactive)	-56.3% (inactive)	98.8%	1.82	-0.243	-0.206	21% (inactive)	-0.247 (inactive)	-3.3e-05 (inactive)	0.0046 (inactive)	–	-9.29% (inactive)
CCN(CC)C(=O)CSC1=C(C#N)C(c2cccs2)C=C(C)N1 (stereo not given)	685	-20% (inactive)	-137% (inactive)	171%	-0.342	-0.599	1.19	-10.6% (inactive)	-0.405 (inactive)	-4.9e-05 (inactive)	0.00539 (inactive)	inactive	-1.96% (inactive)
COc1cccc(-c2nc(NC(C)C)c3ccccc3n2)c1O	342	-2.3% (inactive)	-37.3% (inactive)	152%	-0.0785	0.53	0.295	1.6e-07% (inactive)	-0.436 (inactive)	-0.000146 (inactive)	0.00488 (inactive)	–	75.4% (active)
CC1(C)CC(=O)c2cc(C(=O)N3CCCC(C)(C)C3)c(=O)n(-c3ccccc3)c2C1	523	-8% (inactive)	-71.4% (inactive)	121%	0.578	0.18	1.1	7.48% (inactive)	-0.48 (inactive)	-0.000165 (inactive)	0.00502 (inactive)	inactive	31.5% (inactive)
Cc1c(N2C(=O)SC(CC(=O)O)C2=O)c(=O)n(-c2ccccc2)n1C (stereo not given)	500	1.9% (inactive)	-80.6% (inactive)	128%	-1.16	-0.83	-0.709	-10.5% (inactive)	-0.518 (inactive)	-3.7e-05 (inactive)	0.00585 (inactive)	inactive	-1.65% (inactive)
COc1cccc(C2/C(=C(/O)c3cnn(-c4ccccc4)c3C)C(=O)C(=O)N2CCN(C)C)c1 (stereo not given)	510	-2.9% (inactive)	-176% (inactive)	132%	0.354	-0.911	0.0449	-8.76% (inactive)	-0.551 (inactive)	-7.2e-05 (inactive)	0.00551 (inactive)	inactive	7.34% (inactive)
CCOc1cccc(-c2nnc3sc(COc4ccccc4)nn23)c1	537	-7.5% (inactive)	40.9% (inactive)	91.9%	1.73	-0.94	-0.568	-4.27% (inactive)	-0.433 (inactive)	-9.6e-05 (inactive)	0.00533 (inactive)	inactive	17.6% (inactive)
CCOC(=O)c1cc(C)n(-c2ccc(OC)c(OC)c2)c1C	530	-8.1% (inactive)	-25.1% (inactive)	122%	1.68	-2.38	-0.201	5.57% (inactive)	-0.516 (inactive)	-0.000114 (inactive)	0.00418 (inactive)	inactive	-0.885% (inactive)
CCOc1cccc(-c2nn3c(-c4ccccn4)nnc3s2)c1	649	-3.2% (inactive)	-78% (inactive)	150%	0.204	-0.822	0.934	-9.66% (inactive)	-0.427 (inactive)	-4.9e-05 (inactive)	0.00726 (inactive)	inactive	23.8% (inactive)
Cc1ccccc1OCC(O)Cn1c(N2CCN(c3ccccc3)CC2)nc2c1c(=O)[nH]c(=O)n2C (stereo not given)	519	-0.6% (inactive)	-227% (inactive)	134%	-0.379	-1.18	0.818	8.76% (inactive)	-0.537 (inactive)	-3.2e-05 (inactive)	0.00634 (inactive)	inactive	22.7% (inactive)
Cn1c(NCC(O)c2ccccc2)nc2c1c(=O)n(Cc1ccc(Cl)c(Cl)c1)c(=O)n2C (stereo not given)	669	-6.1% (inactive)	-18.3% (inactive)	162%	0.306	0.44	1.81	6.04% (inactive)	-0.518 (inactive)	-3.6e-05 (inactive)	0.00441 (inactive)	inactive	75.1% (active)
CCO/C(C)=N/n1c2nc3ccccc3nc2c2c(=O)n(CC(C)C)c(C)nc21	369	1.4% (inactive)	-12.8% (inactive)	145%	-0.809	0.23	0.00332	14% (inactive)	-0.438 (inactive)	-6e-05 (inactive)	0.00351 (inactive)	–	9.95% (inactive)
